Only some compounds are listed: those with a hit (about 4.6% of all), similar ones and a draw of the others.
RAM inhibit = blocks the yeast RAM network | inhibition, % at 50 µM | hit rate 1.8% among 190,000 | S. cerevisiae dse1pr::URA3 reporter, 5-FOA growth OD615, 2 d; analog-sensitive cbk1-as2 kinase mutant strain;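 active means inhibition above a set limit, 3 SD over mean compound inhibition, cut at about 8.4% in these data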;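 further: 0% = DMSO-only wells with no growth and 100% = 10 µM 1-NA-PP1 full growth; inhibition rescues growth on 5-FOA so higher OD means more RAM inhibition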
NCF1 inh = p47phox (human) inhibition | p47phox/p22phox peptide binding, fluorescence polarization, 2 h | hit rate 0.53% among 220,000 | P14598 | inhibition, % at 24.7 µM;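 active means inhibition above about 30%, limit read from the data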;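 further: 0% = p47phox with labelled peptide and 100% = labelled peptide alone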
Target sequence (P14598 whole entry, looked up): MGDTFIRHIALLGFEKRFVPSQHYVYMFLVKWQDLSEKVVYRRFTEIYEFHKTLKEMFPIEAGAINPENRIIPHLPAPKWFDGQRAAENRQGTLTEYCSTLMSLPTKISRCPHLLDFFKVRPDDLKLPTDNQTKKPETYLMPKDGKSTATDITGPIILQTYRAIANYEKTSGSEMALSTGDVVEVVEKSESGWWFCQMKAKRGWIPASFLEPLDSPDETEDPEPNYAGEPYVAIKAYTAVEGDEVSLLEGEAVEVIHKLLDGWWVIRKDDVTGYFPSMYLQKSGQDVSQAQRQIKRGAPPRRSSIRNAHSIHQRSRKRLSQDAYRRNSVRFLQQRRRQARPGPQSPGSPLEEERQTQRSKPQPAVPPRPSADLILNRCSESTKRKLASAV
Hck-Nef inh = inhibitors of human Hck kinase activated by Nef; Recombinant Hck-YEEI plus Nef, Z-Lyte FRET kinase assay; P08631; AID 463187; inhibition, % at 20 µM; hit rate 0.68% among 220,000;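 active means Hck-Nef kinase inhibition above about 50%, limit read from the data; inactive means inhibition below that limit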;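 further: 0% = DMSO with Hck plus Nef and 100% = Hck alone without Nef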
Arbovirus inh = antivirals against arbovirus infection; arbovirus infection cell-based antiviral screen; inhibition, % at 10 µM; hit rate 0.37% among 200,000; in the data active means inhibition above about 30%
Calb biofilm kill = mixture kills Candida albicans biofilm cells | C. albicans biofilm persisters + clotrimazole, fluorescence viability; primary screen in compound mixtures of four per well | inhibition, % at 7.6 µM | hit rate 0.02% among 120,000 | AID 1242;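 active means inhibition above 30.3% in the primary screen of four-compound pools, then above 30% when the compound was retested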;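 further: compounds exposed to preformed 24 h biofilms for 48 h; 0% = untreated biofilm control and 100% = clotrimazole plus chlorhexidine kill blank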
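Test system: C. albicans biofilms. Buffer or medium: RPMI/MOPS medium, pH 7.0. Timing: 48 h compound exposure at 37 °C. Technique: Alamar Blue fluorescence. Evaluation: percent inhibition of biofilm viability.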
WT yeast gro inh = growth inhibition of WT yeast, mitochondrial fusion screen | inhibition, % at 10 µM | mitochondrial fusion phenotypic screen, WT strain | hit rate 2.1% among 190,000 | AID 1362; in the data active means inhibition above about 58%; tested in S. cerevisiae
An asterisk follows results filed as active; nt = not tested or not shown.

SMILES	RAM inhibit	NCF1 inh	Hck-Nef inh	Arbovirus inh	Calb biofilm kill	WT yeast gro inh
CCOC(=O)CC(NC(=O)Cn1nnc(-c2ccccc2F)n1)c1ccc(OC)cc1 (stereo not given)	9.7*	-8.7	-1.9	0.1	22.6	-5.7
COc1cc(/C=N/N=C(N)N)ccc1OCc1ccc(Cl)cc1	-1.4	3.8	10.5	-28.9	16.6	-13.1
N#Cc1nc(-c2ccco2)oc1NCc1ccc(F)cc1	3.9	-10.9	-0.3	10.4	nt	61.7*
CCOC(=O)c1sc(C)c(C(=O)NCC(C)(C)CN(C)C)c1N	0.4	1.3	-0.4	-1.8	nt	-9.1
O=C(COC(=O)c1cc([N+](=O)[O-])ccc1NCCO)NCc1cccs1	11.0*	6.0	14.2	19.6	8.9	-34.5
COc1cccc(NC(=O)C2CC(=O)N/C(=N/NC(=O)c3ccc(C)cc3)S2)c1 (stereo not given)	nt	-0.7	6.7	nt	14.9	nt
NC(=O)C1CCN(CC(=O)Nc2cccnc2Cl)CC1	0.9	-5.5	11.7	1.4	11.0	-4.3
Cc1ccc(CSCc2nc3ccccc3[nH]2)cc1	-0.1	-11.5	-25.1	35.7*	6.5	67.5*
CCOP(=O)(OCC)c1nc(/C=C/c2ccccc2)oc1NCc1ccc(OC)cc1	0.7	-6.4	25.5	-32.0	nt	8.7
COc1ccc2c(C)cc(SCC(=O)Nc3nsc(-c4ccc(C)cc4)n3)nc2c1	6.6	-3.0	-3.4	-8.2	10.5	30.3
O=C(Nc1nc(-c2ccccn2)cs1)c1ccc(Br)s1	-1.6	2.6	-19.9	-21.1	nt	60.0*
CCOC(=O)N1CCC(Nc2c(Nc3cccc(CC)c3)c(=O)c2=O)CC1	3.2	-12.2	2.1	36.2*	nt	13.8
COc1ccccc1N1CCN(C(=O)c2ccc3[nH]c4c(c3c2)CC(C)CC4)CC1 (stereo not given)	4.6	-10.0	-0.9	-17.8	12.6	72.3*
O=C(COC(=O)c1oc2ccccc2c1COc1ccccc1)NCCN1C(=O)CSC1=O	5.3	-16.2	3.6	-0.8	8.3	-3.5
CCC(C(=O)Nc1nc(C)c(C(=O)OC)s1)c1ccccc1 (stereo not given)	0.4	-11.8	-4.3	-22.1	13.9	12.7
Cc1nn(-c2ccccc2)nc1C(=O)NNC(=O)c1ccc(C(F)(F)F)cc1	nt	-2.6	9.7	nt	4.3	nt
O=C(NCCCN1CCCC1)c1cc(Sc2ccc(F)cc2)nc2ccccc12	0.5	-4.7	-3.5	-14.4	10.9	0.4
CCOC(=O)c1c(-c2ccccc2)csc1NC(=O)CSc1nncs1	10.9*	-37.4	3.7	-1.8	7.9	59.1*
O=[N+]([O-])c1ccc(S(=O)(=O)Nc2ccc(-c3csc(-c4ccccc4)n3)cc2)cc1	6.8	-11.0	-1.8	-44.2	nt	95.4*
O=C(Oc1ccccc1/C=C\C(=O)c1cc2ccccc2o1)c1cccc(F)c1	10.1*	-20.1	1.6	-36.5	16.8	37.9
CCOC(=O)C1CN(S(=O)(=O)c2ccccc2)c2cc(S(=O)(=O)CC)ccc2O1 (stereo not given)	0.6	-10.0	2.9	1.1	nt	-17.0
COc1cc(SC)ccc1C(=O)NCCOc1ccc(C)c(C)c1	1.8	-7.1	3.2	3.0	9.6	63.8*
CCCSc1ccc2nc(-c3ccccc3)cn2c1	0.1	-6.1	6.1	-11.5	12.4	70.3*
CCOc1ccccc1NC(=O)C1=C(C)NC(=S)NC1c1cccs1 (stereo not given)	9.8*	-9.8	5.4	-3.2	8.7	-7.2
N#CC(C#N)=Cc1cc2ccccc2nc1N1CCCCC1	1.2	23.5	2.5	32.0*	3.6	-26.9
COc1ccc(NC(=O)COC(=O)c2cc(SC)ccc2Cl)c(OC)c1	6.2	-4.2	-2.2	4.6	14.2	7.9
O=C(c1c(F)c(F)c(F)c(F)c1F)N1CCN(c2cccc(C(F)(F)F)c2)CC1	5.5	-13.7	0.8	-2.3	nt	11.0
CCSc1nc(C2CC2)cc(-c2cccs2)c1C#N	1.7	-12.5	2.3	1.6	nt	20.4
Cc1cc(Cl)ccc1OCC(=O)N1CCCCC1	0.5	-2.1	8.2	-7.0	nt	-1.4
O=c1[nH]cnc2c1c(-c1ccccc1)cn2-c1ccc(Br)cc1	0.9	-1.7	1.1	-5.0	17.9	70.9*
